The values below come from ChEMBL document CHEMBL3352237, “Synthesis and biological evaluation of novel peptide BF2 as an antibacterial agent against clinical isolates of vancomycin-resistant enterococci” (J Med Chem, 2014).

Common to all, as to assay type: functional
The subject of experiment [1] is Enterococcus faecium. As to the kind of experiment: Antibacterial activity against vancomycin-resistant Enterococcus faecium clinical isolate 12875 after overnight incubation by two-fold serial dilution method.
Experiment [2] relates to Enterococcus. As to the kind of experiment: Antibacterial activity against vancomycin-resistant Enterococcus ATCC 29212 after overnight incubation by two-fold serial dilution method.
The test system of experiment [3] is Enterococcus faecium. The experiment is described as follows: Antibacterial activity against vancomycin-resistant Enterococcus faecium clinical isolate 27/221 after overnight incubation by two-fold serial dilution method.
Experiment [4] relates to Enterococcus faecium. The experiment is described as follows: Antibacterial activity against vancomycin-resistant Enterococcus faecium clinical isolate 7/27 after overnight incubation by two-fold serial dilution method.
Experiment [5] concerns Enterococcus faecium. The experiment is described as follows: Antibacterial activity against vancomycin-resistant Enterococcus faecium clinical isolate 30/48 after overnight incubation by two-fold serial dilution method.
Experiment [6] deals with Enterococcus faecium. As to the kind of experiment: Antibacterial activity against vancomycin-resistant Enterococcus faecium clinical isolate 6/22 after overnight incubation by two-fold serial dilution method.
For experiment [7], the system named is Enterococcus faecium. As to the kind of experiment: Antibacterial activity against vancomycin-resistant Enterococcus faecium clinical isolate 15/213 after overnight incubation by two-fold serial dilution method.
Experiment [8] has as its system Enterococcus faecium. The experiment is described as follows: Antibacterial activity against vancomycin-resistant Enterococcus faecium clinical isolate 16475 after overnight incubation by two-fold serial dilution method.
Experiment [9] relates to Enterococcus faecium. As to the kind of experiment: Antibacterial activity against vancomycin-resistant Enterococcus faecium clinical isolate 3864 after overnight incubation by two-fold serial dilution method.
The subject of experiment [10] is Enterococcus faecium. As to the kind of experiment: Antibacterial activity against vancomycin-resistant Enterococcus faecium clinical isolate 31386 after overnight incubation by two-fold serial dilution method.
Experiment [11] has as its system Enterococcus faecium. The experiment is described as follows: Antibacterial activity against vancomycin-resistant Enterococcus faecium clinical isolate 27/16917 after overnight incubation by two-fold serial dilution method. The settings on record: isolate 27/1691.
Experiment [12] relates to Enterococcus faecium. The experiment is described as follows: Antibacterial activity against vancomycin-resistant Enterococcus faecium clinical isolate 8/224 after overnight incubation by two-fold serial dilution method.
In experiment [13] the test system is Enterococcus faecium. The experiment is described as follows: Antibacterial activity against vancomycin-resistant Enterococcus faecium clinical isolate 12/266 after overnight incubation by two-fold serial dilution method.
Experiment [14] relates to Enterococcus faecium. As to the kind of experiment: Antibacterial activity against vancomycin-resistant Enterococcus faecium clinical isolate 151495 after overnight incubation by two-fold serial dilution method.
The subject of experiment [15] is Enterococcus. As to the kind of experiment: Antibacterial activity against vancomycin-resistant Enterococcus ATCC 51299 after overnight incubation by two-fold serial dilution method.
Experiment [16] concerns Enterococcus faecium. The experiment is described as follows: Antibacterial activity against vancomycin-resistant Enterococcus faecium clinical isolate 23/240 after overnight incubation by two-fold serial dilution method.
In experiment [17] the test system is Enterococcus. The experiment is described as follows: Antibacterial activity against Enterococcus infected in Wistar albino rat assessed as reduction in cell count at 25 mg/kg, iv after 1 hr relative to control. Further details: scale not given: the % may be the effect or the level left. The method, boiled down:
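Female Wistar albino rats, 40−45 days old, 125−150 g, 5 groups of 3. Enterococci were grown to log phase in MH broth, centrifuged at 1000g for 15 min, and diluted in PBS to 4 × 10^6 CFU/mL. Rats were inoculated i.v. and treated i.v. 1 h later with 12.5, 25 or 37.5 mg/kg peptide, PBS vehicle, or linezolid 25 mg/kg. Tail-vein blood taken 1 h post-treatment was plated on blood agar, incubated overnight at 37 °C, and colonies counted.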

Experiment [18] deals with Enterococcus faecium. As to the kind of experiment: Antibacterial activity against vancomycin-resistant Enterococcus faecium clinical isolate 18906 after overnight incubation by two-fold serial dilution method.
In experiment [19] the test system is Enterococcus faecium. The experiment is described as follows: Antibacterial activity against vancomycin-resistant Enterococcus faecium clinical isolate 17301 after overnight incubation by two-fold serial dilution method.
The test system of experiment [20] is Enterococcus faecium. As to the kind of experiment: Antibacterial activity against vancomycin-resistant Enterococcus faecium clinical isolate 10177 after overnight incubation by two-fold serial dilution method.
Experiment [21] concerns Enterococcus faecium. The experiment is described as follows: Antibacterial activity against vancomycin-resistant Enterococcus faecium clinical isolate 13246 after overnight incubation by two-fold serial dilution method.
Experiment [22] deals with Enterococcus faecium. As to the kind of experiment: Antibacterial activity against vancomycin-resistant Enterococcus faecium clinical isolate 28/211 after overnight incubation by two-fold serial dilution method.
Experiment [23] relates to Enterococcus faecium. As to the kind of experiment: Antibacterial activity against vancomycin-resistant Enterococcus faecium clinical isolate 14643 after overnight incubation by two-fold serial dilution method.
Experiment [24] relates to Enterococcus faecium. The experiment is described as follows: Antibacterial activity against vancomycin-resistant Enterococcus faecium clinical isolate 5484 after overnight incubation by two-fold serial dilution method.
Experiment [25] deals with Enterococcus faecium. The experiment is described as follows: Antibacterial activity against vancomycin-resistant Enterococcus faecium clinical isolate 16115 after overnight incubation by two-fold serial dilution method.
For experiment [26], the system named is Enterococcus faecium. As to the kind of experiment: Antibacterial activity against vancomycin-resistant Enterococcus faecium clinical isolate 147969 after overnight incubation by two-fold serial dilution method.
Experiment [27] concerns Enterococcus faecium. The experiment is described as follows: Antibacterial activity against vancomycin-resistant Enterococcus faecium clinical isolate 31176 after overnight incubation by two-fold serial dilution method.
Experiment [28] concerns Enterococcus faecium. As to the kind of experiment: Antibacterial activity against vancomycin-resistant Enterococcus faecium clinical isolate 5396 after overnight incubation by two-fold serial dilution method.
In experiment [29] the test system is Enterococcus faecium. As to the kind of experiment: Antibacterial activity against vancomycin-resistant Enterococcus faecium clinical isolate 29/203 after overnight incubation by two-fold serial dilution method.
The subject of experiment [30] is Enterococcus. As to the kind of experiment: Antibacterial activity against vancomycin-resistant Enterococcus ATCC 51299 by checkerboard titration method in presence of vancomycin.
Experiment [31] relates to Enterococcus. The experiment is described as follows: Antibacterial activity against vancomycin-resistant Enterococcus ATCC 29212 by checkerboard titration method in presence of vancomycin.
Experiment [32] relates to Enterococcus. The experiment is described as follows: Antibacterial activity against vancomycin-resistant Enterococcus ATCC 51299 by checkerboard titration method in presence of linezolid.
Experiment [33] has as its system Enterococcus. The experiment is described as follows: Antibacterial activity against vancomycin-resistant Enterococcus ATCC 29212 by checkerboard titration method in presence of linezolid.

Values after ≈ are worked out from the molar mass of the structure shown.

`CC(=O)NC[C@H]1CN(c2ccc(N3CCOCC3)c(F)c2)C(=O)O1` [LINEZOLID]: the MIC in the experiment with Enterococcus faecium [1] was determined as 1 µg/mL (≈ 2.96 µM); in the experiment on Enterococcus [2], 1 µg/mL (≈ 2.96 µM); against Enterococcus faecium [3], 1 µg/mL (≈ 2.96 µM); in the experiment with Enterococcus faecium [4], 2 µg/mL (≈ 5.93 µM); with Enterococcus faecium [5], 2 µg/mL (≈ 5.93 µM); with Enterococcus faecium [6], 1 µg/mL (≈ 2.96 µM). Also, the minimum inhibitory concentration (MIC) with Enterococcus faecium [7] amounted to 1 µg/mL (≈ 2.96 µM); in the experiment with Enterococcus faecium [8], 1 µg/mL (≈ 2.96 µM); against Enterococcus faecium [9], 2 µg/mL (≈ 5.93 µM); in the experiment on Enterococcus faecium [10], 2 µg/mL (≈ 5.93 µM); with Enterococcus faecium [11], 1 µg/mL (≈ 2.96 µM); against Enterococcus faecium [12], 1 µg/mL (≈ 2.96 µM). Moreover, the minimum inhibitory concentration (MIC) amounted to 2 µg/mL (≈ 5.93 µM) against Enterococcus faecium [13]; 1 µg/mL (≈ 2.96 µM) in the experiment with Enterococcus faecium [14]; 2 µg/mL (≈ 5.93 µM) with Enterococcus [15]; 1 µg/mL (≈ 2.96 µM) against Enterococcus faecium [16]; 2 µg/mL (≈ 5.93 µM) with Enterococcus faecium [18]; 1 µg/mL (≈ 2.96 µM) against Enterococcus faecium [19]. In addition, the minimal inhibitory concentration (MIC) with Enterococcus faecium [20] worked out at 1 µg/mL (≈ 2.96 µM); in the experiment on Enterococcus faecium [21], 2 µg/mL (≈ 5.93 µM); against Enterococcus faecium [22], 2 µg/mL (≈ 5.93 µM); with Enterococcus faecium [23] it was 2 µg/mL (≈ 5.93 µM); in the experiment on Enterococcus faecium [24], 1 µg/mL (≈ 2.96 µM); in the experiment with Enterococcus faecium [25], 1 µg/mL (≈ 2.96 µM). The minimum inhibitory concentration (MIC) with Enterococcus faecium [26], with Enterococcus faecium [27], against Enterococcus faecium [28] and in the experiment on Enterococcus faecium [29] was 1 µg/mL (≈ 2.96 µM) in each case. Moreover, the Activity with Enterococcus [17] came to 93.8%.

For the compound H-FLPLIGRVLSGIL-NH2 [TEMPORIN A], the “fractional inhibitory concentration index (FICI)” value in the experiment with Enterococcus [30] stood at 1.5; with Enterococcus [31] it was 1.25; with Enterococcus [32], 0.75; with Enterococcus [33], 0.75.

By MIC is commonly meant the smallest concentration in the dilution series that meets the test's criterion for growth inhibition.
